Measurements from ChEMBL document CHEMBL1142962, “Antiproliferative prenylated stilbenes and flavonoids from Macaranga alnifolia from the Madagascar rainforest” (J Nat Prod, 2007).

What was measured:
Format in all cases: functional
Conditions in all cases: Homo sapiens
HT-29 = assay: Growth inhibition of HT29 cells
In short: (§1)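 Tested in the NCI 60 human tumour cell line screen, which was run by NCI. The value for each line is the GI50, the concentration giving 50% growth inhibition. Results are also shown as a mean graph across the full panel.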

KM12 = assay: Growth inhibition of KM12 cells
SW-620 = assay: Growth inhibition of SW620 cells; in short: as §1
SF-268 = assay: Growth inhibition of SF268 cells
SF-295 = assay: Growth inhibition of SF295 cells
SF-539 = assay: Growth inhibition of SF539 cells; in short: as §1
SNB-19 = assay: Growth inhibition of SNB19 cells
SNB-75 = assay: Growth inhibition of SNB75 cells
U-251 = assay: Growth inhibition of U251 cells
LOX IMVI = assay: Growth inhibition of LOX IMVI cells; in short: as §1
M14 = assay: Growth inhibition of M14 cells; in short: as §1
SK-MEL-2 = assay: Growth inhibition of SK-MEL-2 cells
SK-MEL-28 = assay: Growth inhibition of SK-MEL-28 cells; in short: as §1
SK-MEL-5 = assay: Growth inhibition of SK-MEL-5 cells
UACC-257 = assay: Growth inhibition of UACC257 cells; in short: as §1
UACC-62 = assay: Growth inhibition of UACC62 cells
786-0 = assay: Growth inhibition of 786-0 cells
ACHN = assay: Growth inhibition of ACHN cells
SN12C = assay: Growth inhibition of SN12C cells; in short: as §1
TK-10 = assay: Growth inhibition of TK10 cells
UO-31 = assay: Growth inhibition of UO31 cells
PC-3 = assay: Growth inhibition of PC3 cells
DU-145 = assay: Growth inhibition of DU145 cells; in short: as §1
MCF7 = assay: Growth inhibition of MCF7 cells; in short: as §1
NCI/ADR-RES = assay: Growth inhibition of NCI/ADR-RES cells
MDA-MB-231 = assay: Growth inhibition of MDA-MB-231/ATCC cells; in short: as §1
[1] = Growth inhibition of HS 578T cells
MDA-MB-435 = assay: Growth inhibition of MDA-MB-435 cells
[2] = read-out: Log LC50 (the source's name) (converted)

SMILES: COc1cc(/C=C/c2cc(O)c(CC=C(C)C)c(O)c2)cc2c1O[C@]1(C)C[C@@H](O)[C@@H](O)C(C)(C)[C@H]1C2 [SCHWEINFURTHIN E]
- GI50 (HT-29): 1290 nM
- CC50 (HT-29; [2]): > 100 µM
- GI50 (KM12): 457 nM
- CC50 (KM12; [2]): 9.55 µM
- TGI (KM12; read-out: Log TGI (converted)): 2240 nM
- GI50 (SW-620): 110 nM
- CC50 (SW-620; [2]): > 100 µM
- TGI (SW-620; read-out: Log TGI (converted)): 2040 nM
- GI50 (SF-268): 2630 nM
- CC50 (SF-268; [2]): > 100 µM
- TGI (SF-268; read-out: Log TGI (converted)): > 100 µM
- GI50 (SF-295): < 10 nM
- CC50 (SF-295; [2]): < 10 nM
- TGI (SF-295; read-out: Log TGI (converted)): < 10 nM
- GI50 (SF-539): < 10 nM
- TGI (SF-539; read-out: Log TGI (converted)): 158 nM
- GI50 (SNB-19): 11 µM
- CC50 (SNB-19; [2]): > 100 µM
- TGI (SNB-19; read-out: Log TGI (converted)): > 100 µM
- GI50 (SNB-75): 1740 nM
- CC50 (SNB-75; [2]): > 100 µM
- TGI (SNB-75; read-out: Log TGI (converted)): 20 µM
- GI50 (U-251): < 10 nM
- CC50 (U-251; [2]): 32.4 µM
- TGI (U-251; read-out: Log TGI (converted)): 3.98 µM
- GI50 (LOX IMVI): 646 nM
- CC50 (LOX IMVI; [2]): 6.17 µM
- TGI (LOX IMVI; read-out: Log TGI (converted)): 2340 nM
- GI50 (M14): < 10 nM
- CC50 (M14; [2]): 4.27 µM
- TGI (M14; read-out: Log TGI (converted)): 288 nM
- GI50 (SK-MEL-2): 3.72 µM
- CC50 (SK-MEL-2; [2]): > 100 µM
- TGI (SK-MEL-2; read-out: Log TGI (converted)): > 100 µM
- GI50 (SK-MEL-28): 372 nM
- CC50 (SK-MEL-28; [2]): > 100 µM
- TGI (SK-MEL-28; read-out: Log TGI (converted)): 5.25 µM
- GI50 (SK-MEL-5): 661 nM
- CC50 (SK-MEL-5; [2]): 5.62 µM
- TGI (SK-MEL-5; read-out: Log TGI (converted)): 2240 nM
- GI50 (UACC-257): 166 nM
- CC50 (UACC-257; [2]): 37.2 µM
- TGI (UACC-257; read-out: Log TGI (converted)): 3.63 µM
- GI50 (UACC-62): < 10 nM
- CC50 (UACC-62; [2]): 4.07 µM
- TGI (UACC-62; read-out: Log TGI (converted)): 372 nM
- GI50 (786-0): < 10 nM
- CC50 (786-0; [2]): 9.77 µM
- TGI (786-0; read-out: Log TGI (converted)): 1070 nM
- GI50 (ACHN): 372 nM
- CC50 (ACHN; [2]): 13.2 µM
- TGI (ACHN; read-out: Log TGI (converted)): 3.02 µM
- GI50 (SN12C): 2090 nM
- CC50 (SN12C; [2]): 34.7 µM
- TGI (SN12C; read-out: Log TGI (converted)): 7.59 µM
- CC50 (TK-10; [2]): 18.6 µM
- TGI (TK-10; read-out: Log TGI (converted)): 2630 nM
- GI50 (UO-31): 105 nM
- CC50 (UO-31; [2]): > 100 µM
- TGI (UO-31; read-out: Log TGI (converted)): > 100 µM
- GI50 (PC-3): 138 nM
- CC50 (PC-3; [2]): 47.9 µM
- TGI (PC-3; read-out: Log TGI (converted)): 9.55 µM
- GI50 (DU-145): 468 nM
- CC50 (DU-145; [2]): 72.4 µM
- TGI (DU-145; read-out: Log TGI (converted)): 14.1 µM
- GI50 (MCF7): 61.7 nM
- CC50 (MCF7; [2]): > 100 µM
- TGI (MCF7; read-out: Log TGI (converted)): 26.9 µM
- GI50 (NCI/ADR-RES): 2240 nM
- CC50 (NCI/ADR-RES; [2]): 50.1 µM
- TGI (NCI/ADR-RES; read-out: Log TGI (converted)): 6.61 µM
- GI50 (MDA-MB-231): 851 nM
- CC50 (MDA-MB-231; [2]): 26.3 µM
- TGI (MDA-MB-231; read-out: Log TGI (converted)): 3.47 µM
- GI50 [1]: < 10 nM
- CC50 [1, 2]: > 100 µM
- TGI ([1]; read-out: Log TGI (converted)): 363 nM
- GI50 (MDA-MB-435): 123 nM
- CC50 (MDA-MB-435; [2]): 8.71 µM
- TGI (MDA-MB-435; read-out: Log TGI (converted)): 1950 nM
